Source: ChEMBL document CHEMBL4813978 (Bioorg Med Chem Lett, 2021)

How the values were obtained:
[1] = molecular target: T1, Muscarinic acetylcholine receptor M1 (Homo sapiens, UniProt P11229); experiment: Agonist activity at muscarinic M1 receptor (unknown origin) expressed in CHO cells; format: functional, cell-based
T1 sequence (P11229 whole entry): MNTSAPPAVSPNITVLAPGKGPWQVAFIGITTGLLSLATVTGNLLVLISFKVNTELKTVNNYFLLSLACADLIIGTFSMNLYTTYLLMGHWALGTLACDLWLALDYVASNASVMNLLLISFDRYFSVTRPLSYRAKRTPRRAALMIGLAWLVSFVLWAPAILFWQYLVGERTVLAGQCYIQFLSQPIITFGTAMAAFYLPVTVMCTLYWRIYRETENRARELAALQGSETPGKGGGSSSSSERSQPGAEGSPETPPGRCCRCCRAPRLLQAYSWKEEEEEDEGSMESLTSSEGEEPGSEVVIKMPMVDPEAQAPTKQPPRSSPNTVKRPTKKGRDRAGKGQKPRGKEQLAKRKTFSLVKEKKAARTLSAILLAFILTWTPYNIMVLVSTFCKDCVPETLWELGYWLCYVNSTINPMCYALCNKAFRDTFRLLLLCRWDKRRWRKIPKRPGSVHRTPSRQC

[2] = Glutathione reactivity of compound assessed as compound-dGSH conjugate formation incubated by fluorescence detector; format: physicochemical
Summary of the method: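 Test compounds incubated with dansyl-glutathione (dGSH) and a human hepatocyte microsome fraction. The test compound–dGSH conjugate was quantified by fluorescence detection and reported as μmol/L.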

[3] = molecular target: T2, Muscarinic acetylcholine receptor M4 (Homo sapiens, UniProt P08173); experiment: Agonist activity at muscarinic M4 receptor (unknown origin) expressed in CHO cells; format: functional, cell-based
T2 sequence (P08173 whole entry): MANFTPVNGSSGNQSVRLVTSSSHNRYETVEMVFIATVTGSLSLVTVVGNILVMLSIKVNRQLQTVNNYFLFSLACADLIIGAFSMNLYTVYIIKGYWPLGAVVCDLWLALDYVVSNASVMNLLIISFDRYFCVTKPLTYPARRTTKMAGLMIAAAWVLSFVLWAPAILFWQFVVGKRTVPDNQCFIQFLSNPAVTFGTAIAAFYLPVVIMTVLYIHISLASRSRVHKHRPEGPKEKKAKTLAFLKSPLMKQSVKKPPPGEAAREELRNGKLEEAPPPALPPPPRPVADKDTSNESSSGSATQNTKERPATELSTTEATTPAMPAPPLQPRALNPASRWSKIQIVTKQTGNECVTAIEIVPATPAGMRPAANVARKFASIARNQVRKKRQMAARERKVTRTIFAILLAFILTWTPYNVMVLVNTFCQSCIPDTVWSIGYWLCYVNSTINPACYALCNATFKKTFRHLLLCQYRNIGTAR
Summary of the method: (§1)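 Agonist-mode EC50 with Emax. Emax given as mean ± SE of two or more experiments.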

[4] = molecular target: T3, Muscarinic acetylcholine receptor M2 (Homo sapiens, UniProt P08172); experiment: Agonist activity at muscarinic M2 receptor (unknown origin) expressed in CHO cells; format: functional, cell-based; summary of the method: as §1
T3 sequence (P08172 whole entry): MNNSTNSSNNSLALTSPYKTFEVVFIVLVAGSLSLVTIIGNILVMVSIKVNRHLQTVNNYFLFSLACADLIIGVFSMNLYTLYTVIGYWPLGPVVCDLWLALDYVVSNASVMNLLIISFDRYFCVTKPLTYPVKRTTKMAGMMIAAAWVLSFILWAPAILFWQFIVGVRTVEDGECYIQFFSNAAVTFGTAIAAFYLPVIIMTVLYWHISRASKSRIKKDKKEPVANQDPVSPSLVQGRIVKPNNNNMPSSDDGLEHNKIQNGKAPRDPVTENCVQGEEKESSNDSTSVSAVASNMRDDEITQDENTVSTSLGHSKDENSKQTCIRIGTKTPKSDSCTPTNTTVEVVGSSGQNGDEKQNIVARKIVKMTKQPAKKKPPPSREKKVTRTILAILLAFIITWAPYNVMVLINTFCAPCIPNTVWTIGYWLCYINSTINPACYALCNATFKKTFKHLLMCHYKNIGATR

[5] = molecular target: Muscarinic acetylcholine receptor M3 (Homo sapiens, UniProt P20309); experiment: Agonist activity at muscarinic M3 receptor (unknown origin) expressed in CHO cells; format: functional, cell-based
D(2) dopamine receptor = D(2) dopamine receptor (Homo sapiens, UniProt P14416); experiment: Antagonist activity at human D2 receptor expressed in CHO cells assessed as inhibition of dopamine-induced calcium accumulation; format: functional, cell-based
D(1A) dopamine receptor = D(1A) dopamine receptor (Homo sapiens, UniProt P21728); experiment: Antagonist activity at human D1 receptor expressed in CHO cells assessed as inhibition of dopamine-induced calcium accumulation; format: functional, cell-based
[6] = Drug concentration in po dosed mouse brain measured after 1 hr; format: ADME, organism-based; conditions: read-out: Drug uptake
[7] = Drug concentration in po dosed mouse plasma measured after 1 hr; format: ADME, organism-based
[8] = Ratio of drug level in brain to plasma in po dosed mouse after 1 hr; format: ADME, organism-based; conditions: read-out: BPR

D(1A) dopamine receptor, sequence (P21728 whole entry): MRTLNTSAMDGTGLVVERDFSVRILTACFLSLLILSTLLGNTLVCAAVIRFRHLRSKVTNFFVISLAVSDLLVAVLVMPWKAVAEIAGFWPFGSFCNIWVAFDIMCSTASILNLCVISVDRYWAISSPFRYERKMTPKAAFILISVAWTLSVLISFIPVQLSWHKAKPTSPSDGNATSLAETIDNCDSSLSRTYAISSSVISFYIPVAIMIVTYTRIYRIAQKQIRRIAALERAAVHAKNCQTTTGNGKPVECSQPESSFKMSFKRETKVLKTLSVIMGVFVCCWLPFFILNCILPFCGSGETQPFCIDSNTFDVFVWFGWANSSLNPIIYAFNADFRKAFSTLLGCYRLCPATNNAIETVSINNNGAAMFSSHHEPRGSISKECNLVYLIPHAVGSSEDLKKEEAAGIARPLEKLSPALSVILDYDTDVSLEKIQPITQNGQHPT
Muscarinic acetylcholine receptor M3, sequence (P20309 whole entry): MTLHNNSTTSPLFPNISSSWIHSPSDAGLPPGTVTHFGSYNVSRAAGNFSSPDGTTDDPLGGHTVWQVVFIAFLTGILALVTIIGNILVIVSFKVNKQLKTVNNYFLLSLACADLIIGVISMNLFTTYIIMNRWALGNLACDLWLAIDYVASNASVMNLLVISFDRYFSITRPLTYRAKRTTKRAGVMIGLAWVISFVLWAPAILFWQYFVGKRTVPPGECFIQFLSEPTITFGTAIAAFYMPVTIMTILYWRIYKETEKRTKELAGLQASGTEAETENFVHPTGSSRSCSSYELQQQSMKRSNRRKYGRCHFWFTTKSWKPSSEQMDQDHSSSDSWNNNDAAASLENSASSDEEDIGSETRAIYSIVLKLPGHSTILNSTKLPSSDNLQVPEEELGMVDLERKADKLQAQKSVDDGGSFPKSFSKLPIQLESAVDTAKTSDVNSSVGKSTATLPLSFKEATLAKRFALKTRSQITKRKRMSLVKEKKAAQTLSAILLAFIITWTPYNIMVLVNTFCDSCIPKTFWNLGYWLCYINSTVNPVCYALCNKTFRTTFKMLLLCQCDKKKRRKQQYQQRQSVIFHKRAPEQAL
D(2) dopamine receptor, sequence (P14416 whole entry): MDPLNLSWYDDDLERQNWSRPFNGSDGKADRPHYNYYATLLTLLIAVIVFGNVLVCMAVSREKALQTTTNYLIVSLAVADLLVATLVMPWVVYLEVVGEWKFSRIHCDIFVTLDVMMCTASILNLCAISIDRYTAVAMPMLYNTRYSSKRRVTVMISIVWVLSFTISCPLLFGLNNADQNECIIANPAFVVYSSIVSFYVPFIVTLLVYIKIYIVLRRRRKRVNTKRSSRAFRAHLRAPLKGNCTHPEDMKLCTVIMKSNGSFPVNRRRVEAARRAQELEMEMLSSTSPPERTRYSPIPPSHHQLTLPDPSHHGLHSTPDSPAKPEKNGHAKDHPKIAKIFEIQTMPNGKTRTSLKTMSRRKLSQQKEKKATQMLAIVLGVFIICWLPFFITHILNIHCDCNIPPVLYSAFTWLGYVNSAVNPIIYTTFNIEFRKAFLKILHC

| Structure (SMILES) | EC50 [1] [µM] | Activity [2] [µmol/L] | EC50 [3] [µM] | EC50 [4] [µM] | EC50 [5] [µM] | Ki (D(2) dopamine receptor) [µM] | Ki (D(1A) dopamine receptor) [µM] | concentration at 1 h [6] [nM] | concentration at 1 h [7] [nM] | Kp at 1 h [8] |
| --- | --- | --- | --- | --- | --- | --- | --- | --- | --- | --- |
| CN1CC=C(C2=Nc3cc(Cl)ccc3Nc3ccccc32)CC1 | 0.35 | 0.21 | > 10 | > 10 | 0.64 |  |  |  |  |  |
| CCc1ccc2c(c1)C(C1=C[C@H](C)N(C)CC1)=Nc1cc(Cl)ccc1N2 | > 10 |  |  |  |  |  |  |  |  |  |
| Cc1ccc2c(c1)N=C(C1=C[C@H](C)N(C)CC1)c1cc(F)ccc1N2 | > 10 |  |  |  |  |  |  |  |  |  |
| Fc1ccc2c(c1)C(C1=CCNCC1)=Nc1cc(Cl)ccc1N2 | > 10 |  | > 10 | > 10 | > 10 |  |  |  |  |  |
| CN1CC=C(C2=Nc3cc(Cl)ccc3Nc3ccc(F)cc32)CC1 | 4.7 | 0.3 | > 10 | > 10 | > 10 | 0.41 | 0.035 |  |  |  |
| CCN1CC=C(C2=Nc3cc(Cl)ccc3Nc3ccc(F)cc32)CC1 | > 10 | 0.27 | > 10 |  |  | 0.34 |  |  |  |  |
| COc1ccc2c(c1)C(C1=CCN(C)CC1)=Nc1cc(C)ccc1N2 | > 10 | 0.07 | > 10 |  |  | 0.329 |  |  |  |  |
| Cc1ccc2c(c1)N=C(C1=CCNCC1)c1cc(F)ccc1N2 | > 10 |  | > 10 | > 10 | > 10 |  |  | 63 |  |  |
| Cc1ccc2c(c1)N=C(C1=CCN(C)CC1)c1cc(C)ccc1N2 | > 10 | 0.22 | > 10 |  |  | 0.694 | 0.057 |  |  |  |
| CCc1ccc2c(c1)C(C1=CCN(C)CC1)=Nc1cc(C)ccc1N2 | > 10 |  | > 10 |  |  |  |  |  |  |  |
| Cc1ccc2c(c1)N=C(C1=CCN(C)CC1)c1cc(F)ccc1N2 | 0.31 |  | > 10 | > 10 | > 10 |  |  | 1840 | 360 | 5.2 |
| CN1CC=C(C2=Nc3cc(F)ccc3Nc3ccc(Cl)cc32)CC1 | > 10 |  | > 10 |  |  | 0.108 |  |  |  |  |
| CC(C)N1CC=C(C2=Nc3cc(Cl)ccc3Nc3ccc(F)cc32)CC1 | > 10 | 0.29 | > 10 |  |  |  |  |  |  |  |
| CN1CCN(C2=Nc3cc(Cl)ccc3Nc3ccccc32)CC1 [CLOZAPINE] |  | 7.5 |  |  |  |  |  |  |  |  |
| Clc1ccc2c(c1)N=C(N1CCNCC1)c1ccccc1N2 [N-DESMETHYLCLOZAPINE] | 0.048 |  |  | > 10 | 0.67 | 0.489 | 0.08 |  |  |  |
